# In ChEMBL document CHEMBL3244114, “Synthesis of 11 beta,13 beta- and 13 beta,16 beta-propano steroids: probes of hormonal activity” (J Med Chem, 1979):
# The source made the active and inactive calls. The rule behind the calls is not given here.
# Key:
# [1] = target: T1, Progesterone receptor (Oryctolagus cuniculus) (UniProt P06186); assay: Binding affinity to progesterone receptor in rabbit uterine cytosol relative to progesterone; conditions: Uterus
# T1 sequence (whole entry): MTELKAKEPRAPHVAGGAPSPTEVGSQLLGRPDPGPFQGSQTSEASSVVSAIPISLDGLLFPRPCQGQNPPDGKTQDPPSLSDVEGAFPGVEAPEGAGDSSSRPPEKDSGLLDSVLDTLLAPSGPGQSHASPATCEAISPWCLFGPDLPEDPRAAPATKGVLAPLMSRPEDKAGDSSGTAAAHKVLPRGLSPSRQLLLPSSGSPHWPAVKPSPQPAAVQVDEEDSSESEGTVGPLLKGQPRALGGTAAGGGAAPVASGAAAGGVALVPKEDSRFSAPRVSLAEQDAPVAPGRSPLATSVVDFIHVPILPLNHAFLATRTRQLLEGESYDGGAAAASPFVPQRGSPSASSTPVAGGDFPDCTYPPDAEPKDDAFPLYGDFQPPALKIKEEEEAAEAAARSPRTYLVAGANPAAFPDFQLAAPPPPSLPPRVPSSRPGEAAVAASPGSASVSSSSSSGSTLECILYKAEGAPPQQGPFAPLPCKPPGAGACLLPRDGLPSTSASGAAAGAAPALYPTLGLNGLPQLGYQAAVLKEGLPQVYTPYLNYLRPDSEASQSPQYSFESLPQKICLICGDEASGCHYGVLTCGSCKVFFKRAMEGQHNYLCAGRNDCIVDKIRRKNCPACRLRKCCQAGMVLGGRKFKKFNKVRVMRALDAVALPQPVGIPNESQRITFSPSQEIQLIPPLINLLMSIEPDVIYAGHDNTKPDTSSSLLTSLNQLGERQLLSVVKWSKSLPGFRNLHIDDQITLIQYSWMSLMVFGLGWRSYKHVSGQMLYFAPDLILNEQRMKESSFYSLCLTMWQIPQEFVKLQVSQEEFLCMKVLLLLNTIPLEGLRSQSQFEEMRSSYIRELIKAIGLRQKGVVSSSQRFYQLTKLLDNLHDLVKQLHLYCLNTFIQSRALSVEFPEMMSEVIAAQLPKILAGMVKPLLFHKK
# Oryctolagus cuniculus [2] = assay: Antiprogestational activity in estradiol benzoate-primed rabbit at 10 to 15 mg, sc administered qd for 5 days by anti-Clauberg assay in presence of progesterone; format: functional, organism-based
# Procedure, shortened: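 Immature rabbits (six) were primed with estradiol benzoate for 6 days. Each compound (10–15 mg) was then given with progesterone (0.8 mg) in sesame oil, subcutaneously, once daily for 5 days. The read-out was uterine stimulation. NICHD ran the assay.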
# Oryctolagus cuniculus [3] = species: Oryctolagus cuniculus; assay: Progestational activity in immature rabbit assessed as uterine stimulation by Clauberg assay; format: functional
# [4] = Solubility of the compound in carbon tetrachloride; format: physicochemical
Structure (SMILES),Activity [1] [%],solubility [4],Activity (Oryctolagus cuniculus [2]),Activity (Oryctolagus cuniculus [3]) [%]
C#C[C@]1(O)CC[C@H]2[C@@H]3CCC4=CC(=O)CC[C@@H]4[C@H]3CC[C@@]21CCCOC(=O)CBr,2,,inactive,
C#C[C@]1(O)CC[C@H]2[C@@H]3CCC4=CC(=O)CC[C@@H]4[C@H]3CC[C@@]21CCCOC(C)=O,,,inactive,
C#C[C@]1(O)CC[C@H]2[C@@H]3CCC4=CC(=O)CC[C@@H]4[C@H]3[C@H]3CCC[C@]21C3 (racemic),136,,,
C#C[C@]1(O)CC[C@H]2[C@@H]3CCC4=CC(=O)CC[C@@H]4[C@H]3[C@@H](C)C[C@@]21C,390,,,
C#C[C@]1(O)CC[C@H]2[C@@H]3CCC4=CC(=O)CC[C@@H]4[C@H]3[C@@H](C)C[C@@]21CC (racemic),151,,,
COc1ccc2c(c1)CCC1=C2[C@@H]2C[C@]3(CCC2O)[C@@H](OC(C)=O)CC[C@@H]13 (stereo partly drawn),,Insoluble,,

# Now from value to molecule, other results behind:
Activity [1] [%],solubility [4],Structure (SMILES),Activity (Oryctolagus cuniculus [2]),Activity (Oryctolagus cuniculus [3]) [%]
206,,C#CC1(O)CC[C@H]2[C@@H]3CCC4=CC(=O)CC[C@@H]4[C@H]3CC[C@@]21CC (mixture of isomers),,
126,,C#C[C@]1(O)CC[C@H]2[C@@H]3CCC4=CC(=O)CC[C@@H]4[C@H]3CC[C@@]21C,,
1,,C#C[C@]1(O)CC[C@H]2[C@@H]3CCC4=CC(=O)CC[C@@H]4[C@H]3CC[C@@]21CCCCl,inactive,
2,,C#C[C@]1(O)CC[C@H]2[C@@H]3CCC4=CC(=O)CC[C@@H]4[C@H]3CC[C@@]21CCCO,inactive,
1,,C#C[C@]1(O)[C@H]2CCC[C@@]13CC[C@H]1[C@@H](CCC4=CC(=O)CC[C@@H]41)[C@@H]3C2 (racemic),inactive,
21,,C#C[C@]1(O)CC[C@H]2[C@@H]3CCC4=CC(=O)CC[C@@H]4[C@H]3CC[C@@]21CCC=O,inactive,5
